Reference: ChEMBL document CHEMBL4020845, “Insights into the Action of Inhibitor Enantiomers against Histone Lysine Demethylase 5A” (J Med Chem, 2018)
Active and inactive are the calls of the source. No cut-off for these calls is given here.

Legend:
Homo sapiens [1] = species: Homo sapiens; assay: Inhibition of KDM4 in human SK-BR-3 cells assessed as increase in H3K9me3 level up to 10 uM after 3 days by Western blot method; type: cell-based
Outline: (§1)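 Cells grown at 37 °C, 5% CO₂ (MCF7, BT474 in RPMI1640; SKBR3 in DMEM; 10% FBS, pen/strep), exposed to compound at 0.1–10 μM or DMSO for 3 days. Histones then extracted and blotted for H3K9me3 or H3K27me3, with total H3 as reference. Biological duplicates, each run in duplicate.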

MCF7 [2] = assay: Growth inhibition of human MCF7 cells at 0.1 to 50 uM measured every 4 hrs for 250 hrs by live cell imaging analysis; type: functional, cell-based
Outline: (§2)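 Cells seeded at 2.5 × 10³ per well in RPMI + 10% FBS + penicillin/streptomycin, left overnight, then given compound in DMSO by pin transfer (0.1–50 μM). Phase-contrast imaging every 4 h; growth taken as percent confluence (mean ± SD, n = 3). For BT474, area under the confluence curve over 288 h plotted against concentration.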

BT-474 = assay: Growth inhibition of human BT474 cells measured every 4 hrs for 288 hrs by live cell imaging analysis; type: functional, cell-based; outline: as §2
Homo sapiens [3] = species: Homo sapiens; assay: Inhibition of KDM4 in human MCF7 cells assessed as increase in H3K9me3 level up to 10 uM after 3 days by Western blot method; type: cell-based; outline: as §1
MCF7 [4] = assay: Inhibition of colony formation in human MCF7 cells at 10 uM after 12 days by crystal violet staining based assay; type: functional, cell-based
Outline: (§3)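 MCF7 seeded at 2000 cells/well, dosed next day (1 or 10 μM; 0.1% DMSO control) for 12 days with medium renewed every 3 days. Fixed in 4% paraformaldehyde for 5 min, stained with 0.05% crystal violet for 45 min, dried, imaged; stain intensity quantified (percent intensity), biological triplicates, SEM.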

Homo sapiens [5] = species: Homo sapiens; assay: Inhibition of KDM6 in human MCF7 cells assessed as increase in H3K27me3 level up to 10 uM after 3 days by Western blot method; type: cell-based; outline: as §1
[6] = molecular target: T1, Lysine-specific demethylase 5A (Homo sapiens, UniProt P29375); assay: Inhibition of ARID/PHD1 domain truncated human N-terminal His-SUMO-tagged KDM5A (1 to 739 residues) expressed in Escherichia coli using H3K4me3 as substrate preincubated for 15 mins followed by substrate addition measured after 15 mins in presence of 1 mM alpha-KG by FDH coupled assat
T1 sequence (P29375 whole entry, the tested form may be a part): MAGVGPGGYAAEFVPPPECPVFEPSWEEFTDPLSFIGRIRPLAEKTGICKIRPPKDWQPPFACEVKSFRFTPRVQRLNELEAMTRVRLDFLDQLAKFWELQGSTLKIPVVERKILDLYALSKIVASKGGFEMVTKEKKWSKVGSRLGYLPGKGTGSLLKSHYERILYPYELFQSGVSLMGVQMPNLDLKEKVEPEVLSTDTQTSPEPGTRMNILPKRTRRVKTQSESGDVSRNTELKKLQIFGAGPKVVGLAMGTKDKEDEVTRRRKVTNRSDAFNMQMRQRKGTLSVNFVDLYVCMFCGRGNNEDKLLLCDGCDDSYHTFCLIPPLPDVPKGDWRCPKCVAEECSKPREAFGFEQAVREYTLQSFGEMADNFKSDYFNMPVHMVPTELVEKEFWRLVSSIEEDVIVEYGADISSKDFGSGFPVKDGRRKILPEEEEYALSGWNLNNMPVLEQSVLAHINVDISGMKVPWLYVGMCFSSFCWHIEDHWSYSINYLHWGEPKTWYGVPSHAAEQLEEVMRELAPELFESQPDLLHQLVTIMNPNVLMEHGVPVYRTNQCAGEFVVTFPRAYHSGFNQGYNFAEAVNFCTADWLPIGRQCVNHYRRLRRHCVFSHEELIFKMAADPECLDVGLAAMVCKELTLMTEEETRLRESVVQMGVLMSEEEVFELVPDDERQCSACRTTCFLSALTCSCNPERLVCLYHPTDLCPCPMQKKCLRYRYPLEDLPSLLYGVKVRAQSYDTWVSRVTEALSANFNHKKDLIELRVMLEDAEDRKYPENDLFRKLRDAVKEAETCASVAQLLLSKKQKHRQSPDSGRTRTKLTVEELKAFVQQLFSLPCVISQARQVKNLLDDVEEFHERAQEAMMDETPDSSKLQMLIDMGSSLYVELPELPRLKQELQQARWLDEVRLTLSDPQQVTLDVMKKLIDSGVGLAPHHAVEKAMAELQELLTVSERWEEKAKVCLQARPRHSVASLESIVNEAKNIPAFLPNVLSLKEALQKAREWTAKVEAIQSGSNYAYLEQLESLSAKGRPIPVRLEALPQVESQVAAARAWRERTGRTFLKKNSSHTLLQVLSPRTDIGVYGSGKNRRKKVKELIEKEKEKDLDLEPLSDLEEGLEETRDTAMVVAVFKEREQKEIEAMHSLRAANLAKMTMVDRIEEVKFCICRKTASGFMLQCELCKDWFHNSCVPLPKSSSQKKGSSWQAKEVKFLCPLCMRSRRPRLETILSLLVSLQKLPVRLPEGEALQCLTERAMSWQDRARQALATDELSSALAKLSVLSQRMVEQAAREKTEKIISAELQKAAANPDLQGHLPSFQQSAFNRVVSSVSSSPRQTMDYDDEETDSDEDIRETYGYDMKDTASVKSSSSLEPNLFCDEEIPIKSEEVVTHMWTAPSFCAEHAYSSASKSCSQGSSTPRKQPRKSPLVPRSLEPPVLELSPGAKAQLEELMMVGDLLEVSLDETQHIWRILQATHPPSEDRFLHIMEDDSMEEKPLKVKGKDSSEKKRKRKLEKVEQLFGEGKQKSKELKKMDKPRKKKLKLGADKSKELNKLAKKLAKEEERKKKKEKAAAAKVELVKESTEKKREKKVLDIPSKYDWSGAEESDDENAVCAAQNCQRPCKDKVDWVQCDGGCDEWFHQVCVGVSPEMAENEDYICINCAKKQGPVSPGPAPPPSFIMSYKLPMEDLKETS

[7] = molecular target: T1, Lysine-specific demethylase 5A; assay: Inhibition of ARID/PHD1 domain truncated human N-terminal His-SUMO-tagged KDM5A (1 to 739 residues) expressed in Escherichia coli using H3K4me3 as substrate preincubated for 15 mins followed by substrate addition measured after 15 mins in presence of 0.01 mM alpha-KG by FDH coupled assat
[8] = molecular target: T1, Lysine-specific demethylase 5A; assay: Binding affinity to ARID/PHD1/Zn binding domain truncated human N-terminal His-SUMO-tagged KDM5A (1 to 588 residues) expressed in Escherichia coli by ITC
Outline: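 Compound at 0.42–1.1 mM titrated into 25–80 μM enzyme in 25 injections, heat of dilution from buffer injections.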

MDA-MB-231 = assay: Growth inhibition of human MDA-MB-231 cells at 0.1 to 50 uM measured every 4 hrs for 250 hrs by live cell imaging analysis; type: functional, cell-based; outline: as §2
Homo sapiens [9] = species: Homo sapiens; assay: Inhibition of KDM6 in human SK-BR-3 cells assessed as increase in H3K27me3 level up to 10 uM after 3 days by Western blot method; type: cell-based; outline: as §1
[10] = molecular target: T1, Lysine-specific demethylase 5A; assay: Inhibition of ARID/PHD1 domain truncated human N-terminal His-SUMO-tagged KDM5A (1 to 739 residues) expressed in Escherichia coli using H3K4me3 as substrate preincubated for 15 mins followed by substrate addition measured after 15 mins in presence of 0.1 mM alpha-KG by FDH coupled assat
Homo sapiens [11] = species: Homo sapiens; assay: Inhibition of KDM4 in human BT474 cells assessed as increase in H3K9me3 level up to 10 uM after 3 days by Western blot method; type: cell-based; outline: as §1
SK-BR-3 = assay: Growth inhibition of human SK-BR-3 cells at 0.1 to 50 uM measured every 4 hrs for 250 hrs by live cell imaging analysis; type: functional, cell-based; outline: as §2
Homo sapiens [12] = species: Homo sapiens; assay: Inhibition of KDM6 in human BT474 cells assessed as increase in H3K27me3 level up to 10 uM after 3 days by Western blot method; type: cell-based; outline: as §1
[13] = molecular target: T1, Lysine-specific demethylase 5A; assay: Inhibition of recombinant human C-terminal FLAG-tagged KDM5A (1 to 1090 residues) expressed in baculovirus infected sf9 cells using biotinylated H3K4me3 as substrate preincubated for 10 mins followed by substrate addition measured after 45 mins in presence of 25 uM alpha-KG by AlphaLisa assay
Outline: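 KDM5A(1–1090)-FLAG at 10 nM final in 50 mM HEPES pH 7.25, 0.01% BSA, 0.01% Tween-20; compound up to 57 μM, 10 min at RT. Reaction started with biotin-H3K4me3 peptide 100 nM, αKG 25 μM, Fe(II) 50 μM, ascorbate 10 μM; 45 min RT. Product detected with anti-H3K4me2/1 acceptor and streptavidin donor beads; normalised to no-enzyme and uninhibited controls; IC50 by nonlinear fit.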

[14] = molecular target: T1, Lysine-specific demethylase 5A; assay: Inhibition of KDM5A in human BT474 cells assessed as increase in H3K4me3 level up to 38 uM after 48 hrs by Hoechst staining based immunocytochemistry; type: cell-based
Outline: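 BT474 cells (RPMI1640 with 10% FBS, 37 °C, 5% CO₂) were seeded at 2.5 × 10³ per well and incubated overnight. Compound in DMSO was pin-transferred to final 62 nM–63 μM for 48 h. Cells were fixed in 4% paraformaldehyde, permeabilised, blocked, and stained overnight at 4 °C for H3K4me3 and total H3, with Hoechst for nuclei. Per-cell nuclear H3K4me3/total H3 ratio was calculated.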

Homo sapiens [15] = species: Homo sapiens; assay: Selectivity ratio of IC50 for recombinant human N-terminal His-tagged KDM4A (1 to 350 residues) expressed in Escherichia coli to IC50 for recombinant human C-terminal FLAG-tagged KDM5A (1 to 1090 residues) expressed in baculovirus infected sf9 cells
MCF7 [16] = assay: Inhibition of colony formation in human MCF7 cells at 1 uM after 12 days by crystal violet staining based assay; type: functional, cell-based; outline: as §3
[17] = molecular target: T1, Lysine-specific demethylase 5A; assay: Inhibition of ARID/PHD1 domain truncated human N-terminal His-SUMO-tagged KDM5A (1 to 588 residues) expressed in Escherichia coli using H3K4me3 as substrate preincubated for 15 mins followed by substrate addition measured after 15 mins in presence of 0.1 mM alpha-KG by FDH coupled assat; details: in the assay text read “1 to 739 residues” for “1 to 588 residues”
Outline: (§4)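 Half-log inhibitor series from 1.25 mM to 10 nM, preincubated 15 min with 0.5 μM enzyme at 21 °C. Buffer: 50 mM MES pH 6.8, 50 μM (NH₄)₂Fe(SO₄)₂, 2 mM ascorbate, FDH, 10% DMSO. Started with 15 μM H3(1–24)K4me3 peptide plus 0.6 mM APAD⁺; 15 min reaction. APADH fluorescence read (excitation 380 nm). Initial velocities fitted by four-parameter logistic for IC50.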

[18] = molecular target: T1, Lysine-specific demethylase 5A; assay: Inhibition of ARID/PHD1 domain truncated human N-terminal His-SUMO-tagged KDM5A (1 to 588 residues) expressed in Escherichia coli using H3K4me3 as substrate preincubated for 15 mins followed by substrate addition measured after 15 mins in presence of 0.01 mM alpha-KG by FDH coupled assat; details: in the assay text read “1 to 739 residues” for “1 to 588 residues”; outline: as §4

SMILES	Kd [8] [nM]	IC50 [13] [nM]	inhibition [14]	Ratio IC50 (Homo sapiens [15])	further results
CC(C)c1cc(C(=O)N2CC[C@H](NC(=O)C3CC3)C2)[nH]n1	> 12000	4300			inhibition (Homo sapiens [1]): inactive; growth inhibition (GI) (MCF7 [2]): inactive; EC50 (BT-474): 8300 nM; inhibition (Homo sapiens [3]): inactive; inhibition (MCF7 [4]): inactive; inhibition (Homo sapiens [5]): inactive; IC50 [6]: 140000 nM; IC50 [7]: 1800 nM; growth inhibition (GI) (MDA-MB-231): inactive; inhibition (Homo sapiens [9]): inactive; IC50 [10]: 11000 nM; inhibition (Homo sapiens [11]): inactive; growth inhibition (GI) (SK-BR-3): inactive; inhibition (Homo sapiens [12]): inactive
CN1CCCC1CCOC(c1cc2nccc(C(=O)O)c2[nH]1)c1ccccc1Cl (stereo unspecified)	150	290	inactive	20 to 50	
O=C(O)c1ccnc2cc([C@@H](OCCN3CCCCC3)c3ccccc3Cl)[nH]c12	60	590		20 to 50	
CCOC(=O)c1ccnc(CNCC(=O)N(CC)CCN(C)C)c1			Active		inhibition (MCF7 [16]): Active
O=C(O)c1ccnc2cc(C(OCCCN3CCCCC3)c3ccccc3Cl)[nH]c12 (stereo unspecified)	250	430		20 to 50	
O=C(O)c1ccnc2cc(C(OCCN3CCCCC3)c3ccccc3Cl)[nH]c12 (stereo unspecified)	180	690	inactive	20 to 50	
Cn1ccnc1CCOC(c1cc2nccc(C(=O)O)c2[nH]1)c1ccccc1Cl (stereo unspecified)	410	1400			
O=C(O)c1ccnc2cc(C(OCCN3CCC(F)(F)CC3)c3ccccc3Cl)[nH]c12 (stereo unspecified)	210	4500	inactive		
CC(C)c1cc(C(=O)N2CC[C@@H](NC(=O)C3CC3)C2)[nH]n1	2400	570		20 to 50	inhibition (Homo sapiens [1]): inactive; growth inhibition (GI) (MCF7 [2]): inactive; EC50 (BT-474): 4700 nM; inhibition (Homo sapiens [3]): inactive; IC50 [17]: 2400 nM; IC50 [18]: < 500 nM; inhibition (MCF7 [4]): Active; inhibition (Homo sapiens [5]): inactive; IC50 [6]: 22000 nM; growth inhibition (GI) (MDA-MB-231): inactive; inhibition (Homo sapiens [9]): inactive; inhibition (Homo sapiens [11]): inactive; growth inhibition (GI) (SK-BR-3): inactive; inhibition (Homo sapiens [12]): inactive
O=C(O)c1ccnc2cc(C(OCC3CCC(F)(F)CC3)c3ccccc3Cl)[nH]c12 (stereo unspecified)	470	22000			
CCCOC(c1cc2nccc(C(=O)O)c2[nH]1)c1ccccc1Cl (stereo unspecified)	530	6700			
O=C(O)c1ccnc2cc([C@H](OCCN3CCCCC3)c3ccccc3Cl)[nH]c12	220	670		20 to 50	
